B1: tRNA (parent)
chain: GUUCCGUUGGCGUAAUGGUAACGCGUCUCCCUCCUAAGGAGAAGACUGCGGGUUCGAGUCCCGUACGGAACG

Variants at the floor of the assay were thinned out.

In the data set the parent is B1. The data set is described as follows: yeast fitness relative to wild type (ratio to wild type); higher = fitter; tRNA-Arg(CCU), competitive growth, 37 C, YPD. The method in brief: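 Amplicons of the tRNA-Arg(CCU) gene were sequenced, 100-nucleotide paired-end, from the start population and from each end population of a pooled yeast competition. The competition, in six parallel replicates, lasted 24 hours in YPD at 37°C. Fitness relative to wild type was calculated from changes in genotype frequencies. Genotypes had to have ≥ 100 starting reads, and estimates < 0.5 were set to 0.5.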
For the variant U19A C24G C27U C30A U64A A70C, the yeast fitness was at most 0.5.
Turning to U19A C30G G39C U53C C55A, the yeast fitness is at most 0.5.
On to G18C G23A C61A, for which the yeast fitness was at most 0.5.
Regarding G18C G23A C61U, the yeast fitness was at most 0.5.
For U19A C31U, the yeast fitness stood at 0.954.
Turning to G18C C34G G39C, the yeast fitness is at most 0.5.
In the case of U19A C22G C34U A42G A43G G51A A70U, the yeast fitness was at most 0.5.
For U19A C34G A43C C49U the value was at most 0.5; for G18C G41C A43C C55U, at most 0.5.
On to U19A A40C C55A C66A, for which the yeast fitness was at most 0.5.
The result for G18C C29G A45G C66U reads 0.613.
For the variant U19A C30G, the yeast fitness was 0.671.
Regarding G18C C30G C46U G48A U54G, the yeast fitness is at most 0.5.
The result for U19A C24A C31G G68C reads at most 0.5; that for U19A A36U, 0.653; that for G18C C46U C61G, at most 0.5.
Turning to G18C C30U A45U, the yeast fitness was determined as 0.549.
The result for G18C G51C C61G A70C reads at most 0.5; that for U19A A42G G67U, 0.585.
The result for G18C C33A A36C G51C reads at most 0.5.
In the case of G18C C33A U54A C62A, the yeast fitness was determined as 0.577.
For U19A C31G A70U the value was 0.919; for G18C C60U G67A, at most 0.5; for U19A C24G, 0.633.
Regarding U19A C24U, the yeast fitness turned out to be 1.03.
For U19A C24A the value was 0.598.
In the case of G18C G51A A69G, the yeast fitness was at most 0.5.
The result for U19A A21G C27U C33U reads at most 0.5.
Turning to U19A C24U G38A U54C C55U C66A, the yeast fitness was at most 0.5.
U19A A40G C60U U64C: the yeast fitness came to 0.705.
Consider G18U C31U G63A, for which the yeast fitness was determined as 0.527.
In the case of U19A A21G A43C G51C, the yeast fitness is at most 0.5.
For the variant U19A A36G U59A, the yeast fitness was at most 0.5.
With U19A C24A C31G C62U G68C, the yeast fitness worked out at 0.535.
Take U19A C27U A45U C62A: the yeast fitness is at most 0.5.
As for G18C U28G A36C G38C, the yeast fitness was at most 0.5.
Consider G18C C22U G56C, for which the yeast fitness came out at 0.542.
Turning to U19A C22G A45U C49U U64A, the yeast fitness was at most 0.5.
Take G18U U32C A45G A57G: the yeast fitness is at most 0.5.
As to U19A A43C A69U, the yeast fitness is 0.56.
For U19A C24U A69U, the yeast fitness is 0.746.
The result for U19A C30G A36G A57U A65U reads at most 0.5; that for G18C C49G C61G, at most 0.5; that for U19A C27U A43U C55U, at most 0.5.
As for G18C U59A, the yeast fitness is 0.631.
In the case of G18C C24G C46A, the yeast fitness is at most 0.5.
As to G18C C24G C46G, the yeast fitness is at most 0.5.
With G18C G63A, the yeast fitness was 0.535.
Take U19A C29G G48A C61A: the yeast fitness amounted to 0.683.
The result for G18U A45U U59C reads 0.542; that for G18C C24G U35C G50C C55G, at most 0.5.
Take G18C G58C: the yeast fitness was 0.635.
For G18C G58A the value was 0.701; for G18C G23C G48A, at most 0.5; for G18C C34G G58C, at most 0.5.
In the case of U19A A36U G50U C61U, the yeast fitness was at most 0.5.
For the variant U19A C24G C61U, the yeast fitness was at most 0.5.
The result for G18U G39A reads 0.594; that for G18C C27U G68C, 0.548; that for G18C U47A, 0.553.
For U19A C22G A70U, the yeast fitness turned out to be 0.509.
U19A A42U C46G: the yeast fitness turned out to be 0.988.
Take U19A A40G: the yeast fitness turned out to be 0.75.
The result for G18C U28A A42U reads at most 0.5; that for G18C U26A U53C, 0.549; that for U19A A40G C55G, at most 0.5.
Take U19A C27A A45C: the yeast fitness stood at 0.557.
U19A A20C A21G C30G C55G: the yeast fitness worked out at 0.573.
The result for G18C G23A G25C A37G A43C C55G G63A G68A reads at most 0.5; that for G18C G23C G39A, at most 0.5.
Turning to G18C C27U C55G A65G G68C, the yeast fitness is at most 0.5.
With U19A A21C G25C C31G C33U G67A, the yeast fitness is at most 0.5.
On to G18C G48A C66U, for which the yeast fitness is 0.545.
On to G18C C27U C61A, for which the yeast fitness is at most 0.5.
For U19A C27U the value was 1.02; for G18C G25C U28G A42G U47C C49U A57U, at most 0.5; for G18C U19C A21G C61U, at most 0.5.
As for U19A C27U A57G, the yeast fitness was 0.725.
On to U19A C24G G25A C46G G52A A65C, for which the yeast fitness is at most 0.5.
As to G18C C49U G56C G58A, the yeast fitness is at most 0.5.
U19A A37C C49G: the yeast fitness worked out at 0.501.
Turning to G18C C31G A42G G67A, the yeast fitness was at most 0.5.
G18C U35G G41C G56A A65G C66U: the yeast fitness is at most 0.5.
For G18C C31A A43G G58C A65G the value was at most 0.5.
With U19A C24U G38A U54C C62U C66A, the yeast fitness was at most 0.5.
On to G18C U53C C61U, for which the yeast fitness is at most 0.5.
For U19A C22G C30G A42G C46G the value was 0.741; for U19A C29G U54C G58A, at most 0.5.
The result for U19A C22G G23C C30G C34A reads 0.519; that for G18C C29U C30U G67A, at most 0.5; that for U19A A21U, 0.854.
As for G18C G38A A43U A45G A57G U59C, the yeast fitness was at most 0.5.
Turning to G18C U19G C27U A43U A65U, the yeast fitness was at most 0.5.
For G18C C24A A57C C66U A69C, the yeast fitness is at most 0.5.
In the case of U19A C29G C46A G68C, the yeast fitness was at most 0.5.
As for U19A C30G A36G C61G, the yeast fitness is at most 0.5.
For U19A C24G G38A G58C C60U C62U C66U the value was at most 0.5.
For the variant U19A C24G C33G C34G, the yeast fitness is 0.528.
On to G18C U35A A45C G48A, for which the yeast fitness is at most 0.5.
As to G18C C33G C49A C55U, the yeast fitness is 0.517.
For U19A C27U C55U the value was 0.572; for G18C C55G, 0.585; for G18C C55U, 0.532.
G18C C24G A36C G38C G58C: the yeast fitness is at most 0.5.
Regarding G18C G39C G50A, the yeast fitness was at most 0.5.
For the variant G18U C30U C49G, the yeast fitness was at most 0.5.
Regarding G18C C49U C62U, the yeast fitness was at most 0.5.
Turning to U19A C30U G38C U53G, the yeast fitness was at most 0.5.
For the variant G18C G48A U53G, the yeast fitness was at most 0.5.
For G18C G23A C24U C61U, the yeast fitness was at most 0.5.
For U19A A20G G56A, the yeast fitness was 0.956.
In the case of G18C U26C U28A A65U, the yeast fitness is at most 0.5.
The result for G18C C22U C34G reads 0.688; that for G18U U26A C49U G50C, at most 0.5; that for U19A C22U A40U G51C C66U A70G, at most 0.5.
As for U19A A37U A43G A57G, the yeast fitness was 0.594.
For U19A C22G G23C C30G C34A C55U, the yeast fitness was at most 0.5.
The result for G18C G23A G25A C49U C60G reads at most 0.5.
With G18C U28C, the yeast fitness is 0.663.
The result for U19A A37C reads 0.778; that for U19A A37U, 0.747.
For G18C U19G A45C G67A the value was at most 0.5; for U19A C24U C29A U54A, at most 0.5.
Consider G18C C62G C66A, for which the yeast fitness was at most 0.5.
Consider G18C U19G A20G C33A U35C C66A, for which the yeast fitness is at most 0.5.
For the variant U19A C30G A43C U47C U54C, the yeast fitness is at most 0.5.
On to G18C U19A A36U, for which the yeast fitness was at most 0.5.
Regarding U19A C24U G38A U54C, the yeast fitness was at most 0.5.
The result for U19A C22U U32C C60G reads at most 0.5; that for G18C C22G C31U U59A G63A, at most 0.5; that for U19A C22G, 0.919.
U19A C22U A37C G38C: the yeast fitness turned out to be 0.516.
Regarding G18C C27U G38A G39C U64C, the yeast fitness was at most 0.5.
In the case of G18C C29U A70C, the yeast fitness is at most 0.5.
For G18C C29G A36C G44C G50A C66A the value was at most 0.5.
On to G18C G48A C55A, for which the yeast fitness is at most 0.5.
Turning to G18C G44A C62G, the yeast fitness was at most 0.5.
Regarding G18C C24G C34U C49A U64C G67A, the yeast fitness was at most 0.5.
For U19A C30A A45U G50C, the yeast fitness amounted to 0.62.
For G18C G23A G25C A37G A43C the value was at most 0.5; for U19A A42G U47C, at most 0.5.
The result for U19A C27G A65U reads at most 0.5.
For U19A C27A C31A A57C, the yeast fitness was 0.799.
For G18C C24G A36C G38C U54C G58C, the yeast fitness is at most 0.5.
For U19A C31G A65U the value was 0.582.
Take U19A C31G G38C A40C G56A: the yeast fitness was found to be 0.569.
Turning to G18C U47A A70U, the yeast fitness was at most 0.5.
With G18C U19C, the yeast fitness came out at 0.587.
As to G18C C30U C31G G50A, the yeast fitness is at most 0.5.
For the variant G18C G25C, the yeast fitness was found to be 0.677.
Turning to U19A A43U, the yeast fitness worked out at 1.
With U19A A21G C27U C33U G67C, the yeast fitness is at most 0.5.
Turning to G18C G25C C33U C61U, the yeast fitness was at most 0.5.
For the variant G18C C24U C29G C30G, the yeast fitness amounted to 0.593.
Turning to G18C G52A A57U A65C, the yeast fitness was at most 0.5.
For G18C C29U A43G C49A the value was at most 0.5.
G18C G23A G25C A37G A65G: the yeast fitness is at most 0.5.
For the variant G18C C27G G48A C66G G67A, the yeast fitness is at most 0.5.
Turning to G18C C66U, the yeast fitness came to 0.59.
Take G18C C33G A36C C46A: the yeast fitness is at most 0.5.
For G18C C29U, the yeast fitness stood at 0.546.
For U19A A70U the value was 1.03.
In the case of U19A A70C, the yeast fitness was determined as 1.03.
For the variant U19A C27U G44A, the yeast fitness was found to be 0.781.
On to G18C U26G C55G, for which the yeast fitness was at most 0.5.
As for U19A C27A C31A G52A G58C A70G, the yeast fitness was at most 0.5.
As for G18C C29G A36C G44C G50A, the yeast fitness is 0.526.

The values are drawn from the RNAGym collection of RNA variant scans (doi:10.1126/science.aae0568).
